pIC50: −log10 of the molar value. Values after ≈ are worked out from the molar mass of the structure shown. Active and inactive are the calls of the source. The rule behind the calls is not given here.
What was measured:
[1] = test system: HepG2; assay: Antiproliferative activity against human HepG2 cells assessed as growth inhibition at 0.6 ug/ml after 48 hrs by SRB assay; type: functional; conditions: HepG2, 48 h, read-out: GI
Procedure, shortened: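 Single-concentration SRB screen. HepG2 cells were grown in MEM-EBSS with 10% FBS and exposed to 0.6 µg/mL compound for 48 h alongside untreated controls. Cells were fixed with TCA and stained with SRB, then read at 492 nm. Results are given as % inhibition versus control, from triplicates reported as mean and SD.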

[2] = test system: HepG2; assay: Antiproliferative activity against human HepG2 cells assessed as growth inhibition after 24 hrs by SRB assay; type: functional, cell-based; conditions: HepG2, 24 h
Procedure, shortened: (§1)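 SRB assay. Cells were seeded at 4×10^3–8×10^3/mL in MEM-EBSS with 10% heat-inactivated FBS at 37 °C and 5% CO2, then treated at 0.039, 0.15, 0.63 and 2.5 µg/mL for 24 or 48 h. Cells were fixed with 50% TCA, stained with 0.4% SRB in 1% acetic acid and solubilized in 10 mM Trizma base, with absorbance read at 492 nm. IC50 is the concentration giving 50% of control cell number, from triplicates reported as mean and SD.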

[3] = test system: HCT-116; assay: Antiproliferative activity against human HCT116 cells assessed as growth inhibition after 24 hrs by SRB assay; type: functional, cell-based; conditions: HCT-116, 24 h; procedure, shortened: as §1
[4] = test system: HCT-116; assay: Antiproliferative activity against human HCT116 cells assessed as growth inhibition after 48 hrs by SRB assay; type: functional, cell-based; conditions: HCT-116, 48 h; procedure, shortened: as §1
[5] = test system: HepG2; assay: Antiproliferative activity against human HepG2 cells assessed as growth inhibition after 48 hrs by SRB assay; type: functional, cell-based; conditions: HepG2, 48 h; procedure, shortened: as §1
[6] = test system: HCT-116; assay: Cell cycle arrest in human HCT116 cells assessed as accumulation at S phase at 0.5 ug/ml after 24 hrs using propidium iodide staining by flow cytometric analysis (reference value: 29.1%); type: functional
[7] = Antiproliferative activity against human MCF7/ADR cells assessed as growth inhibition after 24 to 48 hrs by SRB assay; type: functional, cell-based; conditions: NCI/ADR-RES
Procedure, shortened: (§2)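 Parental MCF-7 cells and doxorubicin-resistant MCF-7/ADrR cells were tested; the resistant line was maintained in medium containing DOX. Each line was treated at 0.039–2.5 µg/mL for 24 and 48 h. Growth was read by SRB staining after TCA fixation, with absorbance at 492 nm. IC50 is the concentration reducing cell number to 50% of control, from triplicates.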

[8] = test system: HCT-116; assay: Cell cycle arrest in human HCT116 cells assessed as accumulation at S phase at 0.5 ug/ml after 12 hrs using propidium iodide staining by flow cytometric analysis (reference value: 29.1%); type: functional
[9] = test system: MCF7; assay: Antiproliferative activity against human MCF7 cells assessed as growth inhibition after 24 to 48 hrs by SRB assay; type: functional, cell-based; procedure, shortened: as §2
[10] = target: T1, DNA topoisomerase 1 (Homo sapiens) (UniProt P11387); assay: Inhibition of human DNA topoisomerase 1 assessed as decrease in mobility of relaxed isomers of supercoiled pBR322 DNA at 15 uM after 30 mins
T1 sequence (whole entry): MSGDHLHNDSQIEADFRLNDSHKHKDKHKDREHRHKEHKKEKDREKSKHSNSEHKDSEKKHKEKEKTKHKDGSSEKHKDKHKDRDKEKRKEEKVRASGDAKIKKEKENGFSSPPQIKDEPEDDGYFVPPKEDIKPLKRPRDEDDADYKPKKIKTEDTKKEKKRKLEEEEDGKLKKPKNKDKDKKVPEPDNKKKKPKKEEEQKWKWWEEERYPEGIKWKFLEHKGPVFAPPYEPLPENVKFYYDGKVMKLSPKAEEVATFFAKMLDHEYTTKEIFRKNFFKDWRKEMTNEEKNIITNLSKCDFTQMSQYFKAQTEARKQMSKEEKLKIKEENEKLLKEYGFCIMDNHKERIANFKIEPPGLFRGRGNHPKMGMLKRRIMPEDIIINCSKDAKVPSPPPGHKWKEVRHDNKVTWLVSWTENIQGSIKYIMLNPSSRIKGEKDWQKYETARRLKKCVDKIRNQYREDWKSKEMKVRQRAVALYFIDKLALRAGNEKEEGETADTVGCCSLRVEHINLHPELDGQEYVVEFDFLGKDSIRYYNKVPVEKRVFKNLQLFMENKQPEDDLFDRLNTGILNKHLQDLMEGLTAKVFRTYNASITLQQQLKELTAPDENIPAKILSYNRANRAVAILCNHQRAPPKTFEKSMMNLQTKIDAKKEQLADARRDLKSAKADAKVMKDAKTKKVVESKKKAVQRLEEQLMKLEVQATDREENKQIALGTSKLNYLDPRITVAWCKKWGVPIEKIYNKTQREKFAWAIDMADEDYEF
Procedure, shortened: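 Gel-based relaxation assay with 1 unit human Top I. Enzyme was preincubated with compound at 37 °C for 20 min, then 0.5 µg supercoiled pBR322 DNA was added and incubated at 37 °C for 30 min. Reactions were stopped with 0.5% SDS, bromophenol blue and 15% glycerol. Relaxed and supercoiled forms were resolved by agarose electrophoresis.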

[11] = test system: HCT-116; assay: Cell cycle arrest in human HCT116 cells assessed as accumulation at G0/G1 phase at 0.5 ug/ml after 24 hrs using propidium iodide staining by flow cytometric analysis (reference value: 48.7%); type: functional
[12] = test system: HCT-116; assay: Cell cycle arrest in human HCT116 cells assessed as accumulation at S phase at 0.5 ug/ml after 4 hrs using propidium iodide staining by flow cytometric analysis (reference value: 29.1%); type: functional
[13] = test system: HCT-116; assay: Cell cycle arrest in human HCT116 cells assessed as accumulation at G0/G1 phase at 0.5 ug/ml after 4 hrs using propidium iodide staining by flow cytometric analysis (reference value: 48.7%); type: functional
[14] = test system: HCT-116; assay: Cell cycle arrest in human HCT116 cells assessed as accumulation at G2/M phase at 0.5 ug/ml after 4 hrs using propidium iodide staining by flow cytometric analysis (reference value: 22.2%); type: functional
[15] = test system: HCT-116; assay: Cell cycle arrest in human HCT116 cells assessed as accumulation at G0/G1 phase at 0.5 ug/ml after 12 hrs using propidium iodide staining by flow cytometric analysis (reference value: 48.7%); type: functional
[16] = test system: HCT-116; assay: Cell cycle arrest in human HCT116 cells assessed as accumulation at G2/M phase at 0.5 ug/ml after 12 hrs using propidium iodide staining by flow cytometric analysis (reference value: 22.2%); type: functional
[17] = test system: HCT-116; assay: Cell cycle arrest in human HCT116 cells assessed as accumulation at G2/M phase at 0.5 ug/ml after 24 hrs using propidium iodide staining by flow cytometric analysis (reference value: 22.2%); type: functional
[18] = target: DNA topoisomerase 2-alpha (Homo sapiens) (UniProt P11388); assay: Inhibition of human DNA topoisomerase 2 assessed as decatenation of kinetoplast DNA at 15 ug/ml after 30 mins
Procedure, shortened: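 Decatenation assay with 0.15 µg kinetoplast DNA and 4 U human Top II. Buffer was 50 mM Tris-HCl pH 8, 120 mM KCl, 10 mM MgCl2, 0.5 mM ATP, 0.5 mM DTT and 30 µg/mL BSA, incubated at 37 °C for 30 min with or without compound. Reactions were stopped with Sarkosyl loading dye and run on 1% agarose in TAE at 4 V/cm for 40 min. Gels were stained with ethidium bromide and imaged under UV.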

[19] = target: T1, DNA topoisomerase 1 (Homo sapiens); conditions: 18 to 36 uM
[20] = target: DNA topoisomerase 2-alpha (Homo sapiens) (UniProt P11388); conditions: 100 ug/ml

Sequence of DNA topoisomerase 2-alpha (Homo sapiens) (P11388 whole entry): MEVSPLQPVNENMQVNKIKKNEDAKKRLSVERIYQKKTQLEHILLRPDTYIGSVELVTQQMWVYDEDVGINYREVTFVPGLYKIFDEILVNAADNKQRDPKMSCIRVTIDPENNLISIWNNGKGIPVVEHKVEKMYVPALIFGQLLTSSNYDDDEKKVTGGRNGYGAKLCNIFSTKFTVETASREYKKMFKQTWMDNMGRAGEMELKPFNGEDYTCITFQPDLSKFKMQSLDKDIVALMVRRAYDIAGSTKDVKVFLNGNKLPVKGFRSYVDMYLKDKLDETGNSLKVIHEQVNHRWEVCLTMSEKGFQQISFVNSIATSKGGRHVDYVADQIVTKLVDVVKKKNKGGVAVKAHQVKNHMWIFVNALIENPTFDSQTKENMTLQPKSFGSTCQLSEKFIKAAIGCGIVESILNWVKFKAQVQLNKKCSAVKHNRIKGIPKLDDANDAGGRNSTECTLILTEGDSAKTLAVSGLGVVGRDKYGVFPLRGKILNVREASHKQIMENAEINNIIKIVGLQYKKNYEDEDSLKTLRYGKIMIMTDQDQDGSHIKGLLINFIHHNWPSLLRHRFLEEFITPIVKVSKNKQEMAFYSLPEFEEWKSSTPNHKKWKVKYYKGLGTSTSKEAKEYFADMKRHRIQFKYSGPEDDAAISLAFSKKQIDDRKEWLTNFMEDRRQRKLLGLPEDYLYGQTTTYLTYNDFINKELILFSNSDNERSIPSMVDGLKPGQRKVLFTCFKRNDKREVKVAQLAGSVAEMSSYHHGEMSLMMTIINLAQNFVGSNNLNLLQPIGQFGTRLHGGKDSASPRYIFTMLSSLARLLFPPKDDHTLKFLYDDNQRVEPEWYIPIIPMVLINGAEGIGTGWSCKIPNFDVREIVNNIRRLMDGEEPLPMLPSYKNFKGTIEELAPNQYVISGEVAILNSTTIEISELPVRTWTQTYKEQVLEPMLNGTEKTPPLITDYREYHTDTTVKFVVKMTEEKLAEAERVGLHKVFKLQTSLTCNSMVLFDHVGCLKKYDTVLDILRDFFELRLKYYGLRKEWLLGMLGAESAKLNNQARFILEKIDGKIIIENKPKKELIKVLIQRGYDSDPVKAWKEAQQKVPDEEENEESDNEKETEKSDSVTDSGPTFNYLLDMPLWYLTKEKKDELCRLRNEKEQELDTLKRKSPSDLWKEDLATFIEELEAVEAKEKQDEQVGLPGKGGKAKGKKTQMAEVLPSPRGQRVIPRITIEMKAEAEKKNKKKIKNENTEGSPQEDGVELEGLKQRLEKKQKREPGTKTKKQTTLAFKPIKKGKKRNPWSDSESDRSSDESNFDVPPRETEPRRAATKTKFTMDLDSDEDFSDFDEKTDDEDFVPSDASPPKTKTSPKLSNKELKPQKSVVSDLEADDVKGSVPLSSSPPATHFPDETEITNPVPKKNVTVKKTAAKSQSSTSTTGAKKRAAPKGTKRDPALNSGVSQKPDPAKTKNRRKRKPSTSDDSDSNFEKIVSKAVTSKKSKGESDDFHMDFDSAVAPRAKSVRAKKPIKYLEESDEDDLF

| SMILES | inhibition of growth at 0.6 µg/mL [1] [%] | pIC50 [2] | pIC50 [3] | pIC50 [4] | pIC50 [5] | other results |
| --- | --- | --- | --- | --- | --- | --- |
| COc1ccc(C(=O)Oc2c(OC)ccc3c2c[n+]2c4c3ccc3c5c(cc(c34)CC2)OCO5)cc1[N+](=O)[O-] | 53.6 |  |  |  |  |  |
| CCCCOc1c(OC)ccc2c1c[n+]1c3c2ccc2c4c(cc(c23)CC1)OCO4 | 62.6 |  |  |  |  |  |
| COc1ccc2c(c[n+]3c4c2ccc2c5c(cc(c24)CC3)OCO5)c1O | 50 |  |  |  |  |  |
| COc1cc(C(=O)Oc2c(OC)ccc3c2c[n+]2c4c3ccc3c5c(cc(c34)CC2)OCO5)cc(OC)c1OC | 86.5 | 6.42 | 6.04 | 6.43 | 6.49 |  |
| COc1ccc2c(c[n+]3c4c2ccc2c5c(cc(c24)CC3)OCO5)c1OC(=O)c1ccc(C)c([N+](=O)[O-])c1 | 50.9 |  |  |  |  |  |
| COc1ccc2c(c[n+]3c4c2ccc2c5c(cc(c24)CC3)OCO5)c1OC(=O)c1ccccc1.[Cl-] | 86.6 | 6.33 | 5.25 | 6.39 | 6.85 | Activity [6]: 24.6%; IC50 [7]: 3.66 µg/mL; Activity [8]: 45.9%; IC50 [9]: 2.5 µg/mL; inhibition [10]: Active; Activity [11]: 2.18%; Activity [12]: 57.5%; Activity [13]: 13.2%; Activity [14]: 29.3%; Activity [15]: 2.29%; Activity [16]: 51.8%; Activity [17]: 73.3%; inhibition [18]: Active |
| CCOc1c(OC)ccc2c1c[n+]1c3c2ccc2c4c(cc(c23)CC1)OCO4 | 41.9 |  |  |  |  |  |
| COc1ccc2c(c[n+]3c4c2ccc2c5c(cc(c24)CC3)OCO5)c1OCc1ccc(F)cc1F | 50.7 |  |  |  |  |  |
| COc1ccc2c(c[n+]3c4c2ccc2c5c(cc(c24)CC3)OCO5)c1OS(=O)(=O)c1ccc(NC(C)=O)cc1 | 8.9 |  |  |  |  |  |
| COc1ccc2c(c[n+]3c4c2ccc2c5c(cc(c24)CC3)OCO5)c1OC(=O)c1ccc(F)c([N+](=O)[O-])c1 | 69.6 |  |  |  |  |  |
| COc1ccc2c(c[n+]3c4c2ccc2c5c(cc(c24)CC3)OCO5)c1OC(=O)c1ccc(F)cc1 | 70.3 |  |  |  |  |  |
| COc1ccc2c(c[n+]3c4c2ccc2c5c(cc(c24)CC3)OCO5)c1OC(=O)c1ccccc1Cl | 62.3 |  |  |  |  |  |
| CC[C@@]1(O)C(=O)OCc2c1cc1n(c2=O)Cc2cc3cc(O)ccc3nc2-1 [HYDROXYCAMPTOTHECIN] | 85.4 |  |  |  |  | inhibition [19]: Active |
| COc1ccc2c(c[n+]3c4c2ccc2c5c(cc(c24)CC3)OCO5)c1OS(=O)(=O)c1ccccc1 | 56.2 |  |  |  |  |  |
| COc1ccc2c(c[n+]3c4c2ccc2c5c(cc(c24)CC3)OCO5)c1OC | 53.4 | 5.92 | 6.25 | 5.77 | 6.15 |  |
| COc1ccc(C(=O)Oc2c(OC)ccc3c2c[n+]2c4c3ccc3c5c(cc(c34)CC2)OCO5)cc1 | 84.5 | 6.36 | 6.41 | 6.37 | 6.39 |  |
| COc1ccc2c(c[n+]3c4c2ccc2c5c(cc(c24)CC3)OCO5)c1OCc1ccccc1 | 53.3 |  |  |  |  |  |
| COc1ccc2c(c[n+]3c4c2ccc2c5c(cc(c24)CC3)OCO5)c1OC(=O)c1ccccc1F | 93.7 | 6.03 | 6.38 | 6.55 | 6.82 |  |
| COc1cc([C@@H]2c3cc4c(cc3[C@@H](O[C@@H]3O[C@@H]5CO[C@@H](C)O[C@H]5[C@H](O)[C@H]3O)[C@H]3COC(=O)[C@H]23)OCO4)cc(OC)c1O |  |  |  |  |  | inhibition [20]: Active |
| COc1ccc2c(c[n+]3c4c2ccc2c5c(cc(c24)CC3)OCO5)c1OC(=O)c1ccc(F)cc1F | 92.5 | 6.21 | 5.51 | 6.41 | 6.89 |  |
| COc1cccc2c1C(=O)c1c(O)c3c(c(O)c1C2=O)C[C@@](O)(C(=O)CO)C[C@@H]3O[C@H]1C[C@H](N)[C@H](O)[C@H](C)O1 [DOXORUBICIN] |  |  |  |  |  | IC50 [7]: 24.4 µg/mL (≈ 44.9 µM) |
| COc1ccc2c(c[n+]3c4c2ccc2c5c(cc(c24)CC3)OCO5)c1OC(=O)c1ccc(C)cc1 | 63.7 |  |  |  |  |  |
| COc1ccc2c(c[n+]3c4c2ccc2c5c(cc(c24)CC3)OCO5)c1OC(C)=O | 88.7 | 6.00 | 7.05 | 6.08 | 6.72 |  |
| COc1ccc2c(c[n+]3c4c2ccc2c5c(cc(c24)CC3)OCO5)c1OC(=O)c1ccc2c(c1)OCO2 | 88.6 | 6.38 | 5.51 | 6.35 | 6.66 |  |
